Results of several laboratories.
Lines come from different studies, so protocols differ.
ABL1 Y253F phosphorylated: Tyrosine-protein kinase ABL1, phosphorylated (ABL1, Homo sapiens, UniProt P00519, Y253F)
ABL1 F317I non-phosphorylated: Tyrosine-protein kinase ABL1, non-phosphorylated (ABL1, Homo sapiens, UniProt P00519, F317I)
ABL1 F317L non-phosphorylated: Tyrosine-protein kinase ABL1, non-phosphorylated (ABL1, Homo sapiens, UniProt P00519, F317L)
ABL1 Q252H phosphorylated: Tyrosine-protein kinase ABL1, phosphorylated (ABL1, Homo sapiens, UniProt P00519, Q252H)
ABL1 H396P non-phosphorylated: Tyrosine-protein kinase ABL1, non-phosphorylated (ABL1, Homo sapiens, UniProt P00519, H396P)
ABL1 M351T phosphorylated: Tyrosine-protein kinase ABL1, phosphorylated (ABL1, Homo sapiens, UniProt P00519, M351T)
ABL1 T315I phosphorylated: Tyrosine-protein kinase ABL1, phosphorylated (ABL1, Homo sapiens, UniProt P00519, T315I)
ABL1 F317L: Tyrosine-protein kinase ABL1 (ABL1, Homo sapiens, UniProt P00519, F317L)
ABL1 H396P phosphorylated: Tyrosine-protein kinase ABL1, phosphorylated (ABL1, Homo sapiens, UniProt P00519, H396P)

SMILES	target	observed	method	tested at	remaining binding [%]
Nc1ncc2c(n1)-c1c([nH]c3ccc(C#CC4CC4)cc13)CCCC2	ABL1 Y253F phosphorylated	binding	competition with immobilised ligand	1 µM	95
CNC(=O)[C@@H]1CC[C@@H](n2c(-c3ccc4cnccc4c3)nc3ccc(C(=O)NCc4cccc(C(N)=O)c4)cc32)C1	ABL1 F317I non-phosphorylated	binding	competition with immobilised ligand	1 µM	100
CN(C)c1nccc(-c2cnn3ncccc23)n1	Tyrosine-protein kinase ABL1 (ABL1, Homo sapiens, UniProt P00519, T315I)	binding	–	1 µM	80
COc1cnc(Nc2cccc(S(N)(=O)=O)c2)nc1N1CCN(c2ccccc2)C(=O)C1	ABL1 Y253F phosphorylated	binding	competition with immobilised ligand	1 µM	82
CO[C@H]1CC[C@H](CNc2ccc(S(=O)(=O)NC(=O)c3ccc(N4CCN(CC5=C(c6ccc(Cl)cc6)CC(C)(C)CC5)CC4)cc3Oc3cnc4[nH]ccc4c3)cc2[N+](=O)[O-])CC1	Tyrosine-protein kinase ABL1, non-phosphorylated (ABL1, Homo sapiens, UniProt P00519, Q252H)	cell-free assay	competition with immobilised ligand	1 µM	81
C=CC(=O)N1CCC(C(=O)NCC(=O)N2CCN(c3nc(-c4cnc(N)nc4C(F)F)nc(N4CCOCC4)n3)CC2)CC1	ABL1 F317L non-phosphorylated	binding	competition with immobilised ligand	1 µM	90
O=C(Nc1c[nH]nc1C(=O)NC1CCNCC1)c1cc(F)cc(F)c1	ABL1 Q252H phosphorylated	binding	competition with immobilised ligand	1 µM	99
O=C(O)[C@@H]1[C@@H](Cn2nnc3ccccc3c2=O)CC[C@H]1C(=O)c1ccc(OCCC2CCOCC2)cc1	ABL1 H396P non-phosphorylated	cell-free assay	competition with immobilised ligand	1 µM	97
COc1ncc2cc3ccccc3nc2c1C#N	ABL1 M351T phosphorylated	cell-free assay	competition with immobilised ligand	5 µM	100
O=C(c1ccc(Nc2ncc(Cl)c(-c3cc4ccccc4s3)n2)cc1)N1CCC(N2CCCC2)CC1	ABL1 T315I phosphorylated	binding	competition with immobilised ligand	1 µM	3.3
COc1cnc(Nc2cccc(S(N)(=O)=O)c2)nc1N1CCN(c2ccccc2)CC1	ABL1 F317I non-phosphorylated	binding	competition with immobilised ligand	1 µM	94
CSc1cccnc1N1CCN(Cc2nc3ccccc3[nH]2)CC1	ABL1 F317L non-phosphorylated	cell-free assay	competition with immobilised ligand	1 µM	100
CN(CCCC(F)(F)F)c1nccc(-c2cnn3ncccc23)n1	ABL1 F317L	binding	–	1 µM	100
C[C@@H](c1ccc(-n2cnc3c(N)ncnc32)cc1)N1CCc2nn(C)c(Cc3ccccc3)c2C1=O	ABL1 T315I phosphorylated	binding	competition with immobilised ligand	0.1 µM	78
CN(C(=O)c1ccccc1)c1cc(N(C)c2ccc3c(c2)CCc2ccc(C(=O)NCCN4CCOCC4)cc2C3=O)ccc1F	ABL1 H396P phosphorylated	cell-free assay	competition with immobilised ligand	1 µM	100
O=C(NCC1CCOCC1)c1n[nH]cc1NC(=O)c1c(F)cccc1F	Tyrosine-protein kinase ABL1, non-phosphorylated (ABL1, Homo sapiens, UniProt P00519)	binding	competition with immobilised ligand	1 µM	88

SMILES	target	observed	method	tested at	remaining binding [%]
C[C@@H]1CCN(c2nccc(-c3cnn4ncccc34)n2)C1	Tyrosine-protein kinase ABL1, phosphorylated (ABL1, Homo sapiens, UniProt P00519)	binding	–	1 µM	61
O=C(NCc1ncc(C(F)(F)F)cc1Cl)c1ccc2c(c1)C1(CCS(=O)(=O)CC1)[C@@H](C1CC1)N2S(=O)(=O)c1ccc(F)cc1	ABL1 M351T phosphorylated	cell-free assay	competition with immobilised ligand	1 µM	94
N[C@@H]1CCN(c2nccc(-c3cnn4ncccc34)n2)C1	Tyrosine-protein kinase ABL1 (ABL1, Homo sapiens, UniProt P00519, Q252H)	binding	–	1 µM	74
CCN1CCN(Cc2ccc(C(=O)Nc3ccc(C)c(Oc4ccc5c(c4)CC(=O)N5)c3)cc2C(F)(F)F)CC1	Tyrosine-protein kinase ABL1, phosphorylated (ABL1, Homo sapiens, UniProt P00519, F317I)	binding	competition with immobilised ligand	1 µM	24
Cc1cnc(Nc2ccc(C(=O)N3CCC(N4CCCC4)CC3)cc2)nc1-c1cc2ccccc2s1	ABL1 Q252H phosphorylated	binding	competition with immobilised ligand	1 µM	1.4
N#CC1(c2ccccn2)CCN(Cc2cc(C(=O)N3CCCC3)c(=O)n3ccccc23)CC1	ABL1 Q252H phosphorylated	cell-free assay	competition with immobilised ligand	1 µM	90
c1cncc(-c2cccc(Nc3nccc(NC4CCCCC4)n3)c2)c1	ABL1 M351T phosphorylated	binding	competition with immobilised ligand	10 µM	38
O=C(c1ccc(Nc2nccc(-c3cc4ccccc4s3)n2)cc1)N1CCC(N2CCCC2)CC1	ABL1 H396P phosphorylated	binding	competition with immobilised ligand	1 µM	13
CC1CCCN1c1nccc(-c2cnn3ncccc23)n1 (stereo not shown)	ABL1 F317L	binding	–	1 µM	96
O=C(NCCCN1CCOCC1)c1ccc(Nc2ncc(Cl)c(-c3ccc(Cl)s3)n2)cc1	ABL1 H396P phosphorylated	binding	competition with immobilised ligand	1 µM	32
O=C(NC[C@@H]1[C@H]2CN(C(=O)OCc3cc(C(F)(F)F)cc(C(F)(F)F)c3)C[C@@H]12)c1ccc2[nH]nnc2c1	Tyrosine-protein kinase ABL1, phosphorylated (ABL1, Homo sapiens, UniProt P00519, E255K)	binding	competition with immobilised ligand	1 µM	92
O=C(NCCCN1CCOCC1)c1ccc(Nc2nccc(-c3cc4ccccc4s3)n2)cc1	ABL1 H396P non-phosphorylated	binding	competition with immobilised ligand	1 µM	24
C[C@@]1(Cc2ccc(C#N)cc2)C(=O)N(c2cc(Cl)cc(Cl)c2)c2ncc(C(=O)NC3(c4nc(C5CCC5)no4)CC3)n21	ABL1 F317I non-phosphorylated	binding	competition with immobilised ligand	1 µM	94
COc1ccnn2ncc(-c3ccnc(N(C)C)n3)c12	Tyrosine-protein kinase ABL1 (ABL1, Homo sapiens, UniProt P00519, F317I)	binding	–	1 µM	82
O=C(c1ccc(Nc2ncc(Cl)c(-c3ccc(Cl)s3)n2)cc1)N1CCC(N2CCCC2)CC1	ABL1 Y253F phosphorylated	binding	competition with immobilised ligand	1 µM	5
